Source: paper PMC2806602 (The Journal of neuroscience : the official journal of the …, 2009)
Substitutions are numbered along the chain they refer to.

Experiments:
GluRδ2^Wt = biological target: T1, GluRδ2^Wt (Rattus norvegicus, UniProt Q63226); conditions: ref Naur et al., 2007; cited from earlier work
T1 sequence (Q63226 24-1007): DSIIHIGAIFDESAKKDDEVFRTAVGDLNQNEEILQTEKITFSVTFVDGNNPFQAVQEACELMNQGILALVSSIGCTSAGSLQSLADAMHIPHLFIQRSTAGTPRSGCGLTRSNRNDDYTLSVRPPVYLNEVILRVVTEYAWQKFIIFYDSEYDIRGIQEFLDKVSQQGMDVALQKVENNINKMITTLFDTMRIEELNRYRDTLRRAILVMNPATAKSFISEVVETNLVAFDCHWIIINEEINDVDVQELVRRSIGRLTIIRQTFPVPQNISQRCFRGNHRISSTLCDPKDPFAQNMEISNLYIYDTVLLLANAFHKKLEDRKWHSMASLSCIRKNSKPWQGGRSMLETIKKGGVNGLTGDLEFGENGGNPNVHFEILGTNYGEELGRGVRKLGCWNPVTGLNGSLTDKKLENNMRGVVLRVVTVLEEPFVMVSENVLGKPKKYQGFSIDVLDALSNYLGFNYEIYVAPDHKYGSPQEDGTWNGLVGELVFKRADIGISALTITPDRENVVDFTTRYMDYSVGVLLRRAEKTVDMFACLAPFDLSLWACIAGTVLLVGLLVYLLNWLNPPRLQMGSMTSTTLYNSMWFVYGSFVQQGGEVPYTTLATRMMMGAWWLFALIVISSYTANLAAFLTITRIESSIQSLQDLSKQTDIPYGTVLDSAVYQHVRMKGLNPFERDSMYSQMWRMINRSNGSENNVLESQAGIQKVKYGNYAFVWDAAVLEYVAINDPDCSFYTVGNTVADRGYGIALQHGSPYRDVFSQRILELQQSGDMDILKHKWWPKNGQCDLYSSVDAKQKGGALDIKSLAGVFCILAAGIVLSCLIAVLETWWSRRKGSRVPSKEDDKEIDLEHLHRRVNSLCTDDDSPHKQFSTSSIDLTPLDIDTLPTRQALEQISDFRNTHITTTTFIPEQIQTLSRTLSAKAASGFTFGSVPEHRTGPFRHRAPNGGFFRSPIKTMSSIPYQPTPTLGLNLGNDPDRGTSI

GluRδ2^Lc D742A = biological target: T2, GluRδ2^Lc D742A (Rattus norvegicus, UniProt Q63226, A654T/D742A); test: Two-electrode voltage-clamp recordings in Xenopus oocytes, GluRδ2^Lc D742A; assay type: cell-based; conditions: 3 mM Ca^2+; baseline spontaneously active current; ± SEM
T2 sequence (Q63226 24-1007 A654T/D742A): T1 sequence (Q63226 24-1007) with A631T, D719A
Summary of the method: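 Oocytes expressing the Lc mutant were kept in 25 μM NASP to prevent cytotoxicity. Two-electrode voltage clamp at −40 mV and 23°C, 24–72 h after cRNA injection. Bath: 90 mM NaCl, 3 mM KCl, 0.5 mM BaCl2, 10 mM HEPES, pH 7.6. Choline or NMDG chloride balanced Cl− and osmolarity. Values are fold increase over the Ca2+-free spontaneously active baseline on applying 3 mM Ca2+, given as mean ± SEM over oocytes.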

Ca^2+ potentiation (relative to baseline) (GluRδ2^Lc D742A) [fold] | Structure (SMILES) | activation of currents at recombinant GluRδ2^Wt by D-serine (GluRδ2^Wt)
 | N[C@H](CO)C(=O)O [D-serine] | fails to activate currents
3.5 ± 0.11 | [Ca+2] [Ca^2+, calcium] | 
